In ChEMBL document CHEMBL1134782, “Synthesis of 1-benzyl-3-(5'-hydroxymethyl-2'-furyl)indazole analogues as novel antiplatelet agents” (J Med Chem, 2001):

Key:
[1] = Inhibition of platelet aggregation induced by AA (100 uM); assay type: functional
Outline: (§1)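 Platelets were preincubated with test compound at 37 °C for 1 min. Values are mean ± SE from three to six separations. Aspirin served as positive control.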

[2] = Inhibition of platelet aggregation induced by thrombin (0.1 unit/ml); assay type: functional; outline: as §1
[3] = Inhibition of platelet aggregation induced by Collagen (10 uM); assay type: functional; conditions: in the assay text read “10 ug/mL” for “10 uM”; outline: as §1
[4] = inhibition of platelet aggregation induced by PAF (2 ng/mL); assay type: functional; outline: as §1
[5] = Inhibition of platelet aggregation induced by PAF (2 ng/mL); assay type: functional; outline: as §1
[6] = molecular target: T1, Soluble guanylate cyclase (Homo sapiens) (UniProt Q02153+O75343+P33402+Q02108); experiment: sGC activation was determined in the presence of [alpha-32P]GTP at a concentration of 82 uM; assay type: protein-complex assay
Outline: (§2)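 Soluble guanylate cyclase source was the supernatant fraction of platelet homogenate. It was incubated with [α-32P]GTP and 82 μM test compound at 37 °C for 10 min. Activity was expressed as pmol cGMP/min/mg protein.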

[7] = molecular target: T2, cGMP-specific 3',5'-cyclic phosphodiesterase (Homo sapiens, UniProt O76074); experiment: (§3) Inhibition of PDE5 from platelets
Outline: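 PDE activity fraction incubated with [3H]cGMP as substrate and a range of test-compound concentrations at 37 °C for 10 min. IBMX served as positive control.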

[8] = molecular target: T2, cGMP-specific 3',5'-cyclic phosphodiesterase; experiment: as §3; remark: listed apart in the source
Outline: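 PDE activity fraction incubated with [3H]cGMP as substrate and a range of test-compound concentrations at 37 °C for 10 min. […] IBMX served as positive control.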

[9] = Inhibition of platelet aggregation induced by Collagen (10 ug/mL)
[10] = molecular target: T1, Soluble guanylate cyclase (Homo sapiens); experiment: […] was determined in the presence of [alpha-32P]GTP at a concentration of 82 uM; assay type: protein-complex assay; outline: as §2

| SMILES | IC50 [1] [µM] | IC50 [2] [µM] | IC50 [3] [µM] | IC50 [4] [µM] | IC50 [5] [µM] | Activity (pM of cGMP (min)-1 (mg of protein)-1) [6] | IC50 [7] [µM] | IC50 [8] [µM] | IC50 [9] [µM] | Activity (pM of cGMP (min)-1 (mg of protein)-1) [10] |
| --- | --- | --- | --- | --- | --- | --- | --- | --- | --- | --- |
| COCc1ccc(-c2nn(Cc3ccccc3)c3cc(OC)ccc23)o1 | 108 | 256 | 115 | 177 |  |  |  |  |  |  |
| CCOC(=O)c1cccc(-c2nn(Cc3ccccc3)c3ccccc23)c1 | 125 | > 270 | 144 | > 270 |  |  |  |  |  |  |
| O=C(O)c1cccc(-c2nn(Cc3ccccc3)c3ccccc23)c1 | 156 | > 270 | 148 | 235 |  |  |  |  |  |  |
| CC(C)Cn1c(=O)n(C)c(=O)c2[nH]cnc21 [ISOBUTYLMETHYLXANTHINE] |  |  |  |  |  |  |  | 63 |  |  |
| Cc1ccc2c(-c3ccc(C(=O)O)o3)nn(Cc3ccccc3)c2c1 | 150 | > 270 | 182 | > 270 |  |  |  |  |  |  |
| COCc1ccc(-c2nn(Cc3ccccc3)c3cc4c(cc23)OCO4)o1 | 102 | > 270 | 113 | 196 |  |  |  |  |  |  |
| O=C(O)c1ccc(-c2nn(Cc3ccccc3)c3cc(F)ccc23)o1 | 119 | > 270 | 180 | > 270 |  |  |  |  |  |  |
| O=C(O)c1ccc(-c2nn(Cc3ccccc3)c3cc4c(cc23)OCO4)o1 | 148 | > 270 | 150 | > 270 |  |  |  |  |  |  |
| COC(=O)c1ccc(-c2nn(Cc3ccccc3)c3cc4c(cc23)OCO4)o1 | 136 | 260 | 168 | 254 |  |  |  |  |  |  |
| CCOC(=O)c1ccc(-c2nn(Cc3ccccc3)c3ccccc23)cc1 | 184 | 29.3 | 212 |  | 164 |  |  |  |  |  |
| O=C(O)c1ccc(-c2nn(Cc3ccccc3)c3ccccc23)cc1 | 130 | > 270 | 156 | 179 |  |  |  |  |  |  |
| O=C(O)c1ccc(-c2nn(-c3ccccc3)c3ccccc23)o1 | > 270 | > 270 | > 270 | > 270 |  |  |  |  |  |  |
| OCc1ccc(-c2[nH]nc3ccccc23)o1 | 101 | > 270 | > 270 | > 270 |  |  |  |  |  |  |
| COc1ccc2c(-c3ccc(C(=O)O)o3)nn(Cc3ccccc3)c2c1 | 150 | > 270 | 140 | > 270 |  |  |  |  |  |  |

Second part, the compound after the results:

| IC50 [1] [µM] | IC50 [2] [µM] | IC50 [3] [µM] | IC50 [4] [µM] | IC50 [5] [µM] | Activity (pM of cGMP (min)-1 (mg of protein)-1) [6] | IC50 [7] [µM] | IC50 [8] [µM] | IC50 [9] [µM] | Activity (pM of cGMP (min)-1 (mg of protein)-1) [10] | SMILES |
| --- | --- | --- | --- | --- | --- | --- | --- | --- | --- | --- |
| 83.7 | > 270 | 75.5 |  | > 270 |  |  |  |  |  | O=C(O)c1ccc(-c2nn(Cc3ccccc3)c3ccccc23)o1 |
| 49.7 | 168 | 46.7 |  | 89.2 | 39.9 |  |  |  |  | COc1ccc2c(-c3ccc(CO)o3)nn(Cc3ccccc3)c2c1 |
| 54.3 | 173 | 53.8 |  | 87.3 | 44.6 | 31.9 |  |  |  | OCc1ccc(-c2nn(Cc3ccccc3)c3ccccc23)o1 |
| 32.4 | 126 | 59.3 |  | 76.3 | 22.1 |  |  |  |  | COCc1ccc(-c2nn(Cc3ccccc3)c3cc(C)ccc23)o1 |
| 10.6 | > 270 | 18.2 |  | > 270 |  |  |  |  |  | COC(=O)c1ccc(-c2nn(-c3ccccc3)c3ccccc23)o1 |
| 94 | > 270 |  |  | 149 |  |  |  | 101 |  | COC(=O)c1ccc(-c2nn(Cc3ccccc3)c3cc(F)ccc23)o1 |
| 55.7 | 102 | 50.4 |  | 55.9 | 17.9 | 63 |  |  |  | CCN(CC)Cc1ccc(-c2nn(Cc3ccccc3)c3ccccc23)o1 |
| 96.6 | 239 |  |  | 164 |  |  |  | 105 |  | OCc1ccc(-c2nn(Cc3ccccc3)c3cc4c(cc23)OCO4)o1 |
| 49.4 | 147 | 45.9 |  | 72 | 35.1 | 8.4 |  |  |  | Cc1ccc2c(-c3ccc(CO)o3)nn(Cc3ccccc3)c2c1 |
| 101 | 193 | 123 | 143 |  |  |  |  |  |  | OCc1ccc(-c2nn(Cc3ccccc3)c3ccccc23)cc1 |
| 51.3 | > 270 | 98.1 |  | 174 |  |  |  |  |  | OCc1cccc(-c2nn(Cc3ccccc3)c3ccccc23)c1 |
| 81.1 | > 270 | 162 |  | > 270 |  |  |  |  |  | COC(=O)c1ccc(-c2nn(Cc3ccccc3)c3ccccc23)o1 |
| 92.3 | > 270 | 157 |  | > 270 |  |  |  |  |  | COC(=O)c1ccc(-c2nn(Cc3ccccc3)c3cc(OC)ccc23)o1 |
| 20 | > 270 | > 270 |  | > 270 |  |  |  |  |  | CC(=O)Oc1ccccc1C(=O)O [ASPIRIN] |
| 21.7 | 217 | 25.2 |  | 53.4 | 37.2 | 14 |  |  |  | OCc1ccc(-c2nn(Cc3ccccc3)c3cc(F)ccc23)o1 |
| 47.3 | 39.4 | 27.5 | 39.6 |  |  | 22.3 |  |  | 30.9 | Cc1ccc(-c2nn(Cc3ccccc3)c3ccccc23)o1 |
| 8.2 | 143 | 6.6 |  | 25.5 | 32 | 13.8 |  |  |  | COCc1ccc(-c2nn(Cc3ccccc3)c3ccccc23)o1 |
| 17.9 | 158 | 13.7 |  | 145 | 27.8 | 36.3 |  |  |  | OCc1ccc(-c2nn(-c3ccccc3)c3ccccc23)o1 |
| 45.9 | 116 | 64.1 |  | 109 | 41.8 | 3.9 |  |  |  | COCc1ccc(-c2nn(Cc3ccccc3)c3cc(F)ccc23)o1 |
| 64.2 | > 270 | 78.3 |  | > 270 |  |  |  |  |  | COC(=O)c1ccc(-c2nn(Cc3ccccc3)c3cc(C)ccc23)o1 |
